These results are taken from ChEMBL document CHEMBL1129974, “Discovery of HIV-1 integrase inhibitors by pharmacophore searching” (J Med Chem, 1997).

In assay [1] the target is Human immunodeficiency virus type 1 integrase (Human immunodeficiency virus 1) (UniProt Q7ZJM1). Description: Percentage inhibition was obtained by performing in vitro assay on purified recombinant integrase by 3''-processing method at 100 micro g/mL (experiment 1). The gist of the method: (§1)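 Single concentration of 100 µg/mL tested. Recombinant HIV-1 integrase (200 nM final) preincubated with compound for 30 min at 30 °C in Mn2+/DMSO buffer, then reacted for 60 min with 20 nM 5′-32P-labeled 21-mer LTR duplex. Gel and phosphorimager quantitation of 19-mer 3′-processing and strand transfer products. %I = 100×[1−(D−C)/(N−C)], relative to DNA-alone and DNA+integrase controls.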
Chain of Human immunodeficiency virus type 1 integrase (Human immunodeficiency virus 1) (Q7ZJM1 as listed by the source): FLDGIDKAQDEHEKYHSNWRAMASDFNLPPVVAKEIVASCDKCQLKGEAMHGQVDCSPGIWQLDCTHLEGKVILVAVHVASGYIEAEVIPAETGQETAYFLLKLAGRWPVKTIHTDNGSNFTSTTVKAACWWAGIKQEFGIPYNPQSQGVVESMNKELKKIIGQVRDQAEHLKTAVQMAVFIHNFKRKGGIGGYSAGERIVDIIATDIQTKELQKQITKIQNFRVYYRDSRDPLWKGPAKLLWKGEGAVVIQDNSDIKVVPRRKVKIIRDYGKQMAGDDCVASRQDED

For assay [2] the target is unchanged. Briefly: Percentage inhibition was obtained by performing in vitro assay on purified recombinant integrase by 3''-processing method at 100 micro g/mL (experiment 2). An outline of the steps:
as §1

The target is the same in assay [3]. Description: Percentage inhibition was obtained by performing in vitro assay on purified recombinant integrase by strand transfer method at 100 micro g/mL (experiment 1). The gist of the method:
as §1

Assay [4] has the same target. Briefly: Percentage inhibition was obtained by performing in vitro assay on purified recombinant integrase by strand transfer method at 100 micro g/mL (experiment 2). The gist of the method:
as §1

The target of assay [5] is T1, Human immunodeficiency virus type 1 integrase (Human immunodeficiency virus 1, UniProt Q7ZJM1). Description: Inhibitory concentration against purified recombinant integrase by 3'-processing in vitro assay (experiment 2). The gist of the method: (§2)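 Recombinant wild-type HIV-1 integrase, final 200 nM, preincubated with inhibitor for 30 min at 30 °C. Buffer: 50 mM NaCl, HEPES/MOPS, 7.5 mM MnCl2 when specified, 10% DMSO, 10% glycerol, BSA, 2-mercaptoethanol. Then 20 nM 5′-32P-labeled 21-mer U5 LTR duplex (AE117/AE118) added for 60 min. Products separated on denaturing 20% urea gel and quantified by phosphorimager. 3′-processing (19-mer) and strand transfer products read in one reaction. IC50 read from plot of concentration vs percent inhibition, several concentrations.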
T1 sequence (Q7ZJM1 whole entry): as the sequence (Q7ZJM1 as listed by the source) above

Assay [6] deals with T1, Human immunodeficiency virus type 1 integrase. Description: Inhibitory concentration against purified recombinant integrase by strand transfer in vitro assay (experiment 2). The gist of the method:
as §2

Assay [7] shares this target. Description: Inhibitory concentration against purified recombinant integrase by 3'-processing in 3D search (experiment 1). An outline of the steps: as §2
The target is the same in assay [8]. Briefly: Inhibitory concentration against purified recombinant integrase by 3'-processing in 3D search (experiment 2). An outline of the steps:
as §2

For assay [9] the target is unchanged. Description: Inhibitory concentration against purified recombinant integrase by strand transfer 3D search (experiment 2). The gist of the method: as §2
For assay [10] the target is unchanged. Description: Inhibitory concentration against purified recombinant integrase by strand transfer 3D search (experiment 1). The gist of the method:
as §2

For assay [11] the target is unchanged. Description: Inhibitory concentration against purified recombinant integrase by strand transfer in vitro assay (experiment 1). An outline of the steps: as §2
Assay [12] shares this target. Description: Inhibitory concentration against purified recombinant integrase by 3'-processing in vitro assay (experiment 1). An outline of the steps:
as §2

For assay [13] the target is unchanged. Briefly: Inhibitory concentration against purified recombinant integrase by strand transfer in vitro assay.
Assay [14] shares this target. Briefly: Inhibitory concentration against purified recombinant integrase by 3'-processing in vitro assay.
Assay [15] has the same target. Description: Inhibitory concentration against purified recombinant integrase by 3'-processing in 3D search.
The target is the same in assay [16]. Description: (§3) Inhibitory concentration against purified recombinant integrase by strand transfer 3D search.
Assay [17] has the same target. Briefly: Inhibitory concentration against purified recombinant integrase by strand transferrin vitro assay. The gist of the method:
as §2

The target is the same in assay [18]. Described as §3. The gist of the method: as §2
The source holds these as a separate data set.

As for `O=C(CC(O)c1cccnc1)CC(O)c1cccnc1` (stereo not given), the inhibition in assay [1] was found to be 22.5%; in [2], 19.1%; in assay [3], 48.1%; in assay [4], 43.2%.
`CCN(CC)CCCC(C)Nc1cc(F)cc2cccnc12` (stereo not given): the inhibition in [1] worked out at 36.5%; in [2], 41.2%; in [3], 27.6%; in assay [4], 48.9%.
With `O=c1ccc2cc(O[C@@H]3O[C@H](CO)[C@@H](O)[C@H](O)[C@H]3O)c(O)cc2o1`, the inhibition in [1] stood at 40.8%; in assay [2], 29.6%; in assay [3], 67.7%; in [4], 34.2%.
`C[C@H]1C(=O)c2c(cc(O)c(C3OC(CO)C(O)C(O)C3O)c2O)OC1c1ccc(O)c(O)c1` (stereo not given in full): the IC50 in assay [5] was 124 µM; in assay [6], 47.6 µM; in assay [7], 177 µM; in assay [8], 125 µM; in assay [9], 47.4 µM; in assay [10], 103 µM. Moreover, the concentration for half-maximal inhibition (IC50) amounted to 103 µM in assay [11] and 177 µM in assay [12].
For `O=C(CC(=O)Nc1ccccc1O)Nc1ccccc1O`, the inhibition is 23.1% in [1], 17.6% in assay [2], 57.2% in [3] and 37% in [4].
As to `O=C(NCO)NCOCn1c(=O)n(CO)c(=O)n(CO)c1=O`, the IC50 in assay [13] is 5 µM; in assay [14], 5.3 µM; in assay [15], 5.29 µM; in assay [16], 4.98 µM.
For the compound `Cc1cc(CC(=O)NCCO)n(CCO)c(=O)c1`, the inhibition in [1] was 45.3%; in [2], 30.3%; in assay [3], 90.6%; in assay [4], 47.9%.
For the compound `O=C(NO)/C(CC(=O)c1ccc(O)cc1O)=N\O`, the IC50 was 71.3 µM in assay [5]; 35.8 µM in [6]; 29.9 µM in assay [7]; 70.8 µM in assay [8]; 35.8 µM in assay [9]; 16.5 µM in [10]. In addition, the IC50 in [11] was found to be 16.5 µM; in assay [12] it was 29.9 µM.
Turning to `O=C(N/N=C/c1ccc(O)cc1O)N/N=C/c1ccc(O)cc1O`, the IC50 was 20.6 µM in assay [17], 20.6 µM in assay [18], 26 µM in [14] and 26.3 µM in [15].
Take `O=C(CC(O)(c1ccccc1)c1ccc(Cl)cc1)NC(=O)c1ccccc1O` (stereo not given): the IC50 in assay [5] is 238 µM; in assay [6] it was 142 µM; in assay [7], 182 µM; in [8], 237 µM; in assay [9] it was 141 µM; in assay [10] it was 101 µM. Also, the IC50 in [11] worked out at 101 µM; in assay [12] it was 182 µM.
With `COc1cc(N)ccc1C(=O)NC(CCC(=O)O)C(=O)O` (stereo not given), the IC50 in assay [5] was 271 µM; in assay [6], 271 µM; in assay [7] it was 230 µM; in assay [8], 270 µM; in assay [9], 270 µM; in assay [10], 203 µM. Besides, the IC50 in [11] came to 203 µM; in assay [12], 228 µM.
On to `CCN(CC)CCCC(C)Nc1ccnc2ccc(Cl)nc12` (stereo not given), for which the inhibition worked out at 43.7% in assay [1], 30.6% in assay [2], 87.4% in [3] and 56.6% in assay [4].
Consider `CCC/C=C/C=C/[C@@H]1C[C@@H](O)[C@@H](O)C(=O)[C@H]1CO`, for which the IC50 in assay [5] was 289 µM; in [6], 135 µM; in [7], 350 µM; in assay [8] it was 291 µM; in assay [9] it was 134 µM; in assay [10] it was 267 µM. Moreover, the figures for the IC50 in assay [11] and in assay [12] were 268 µM and 350 µM, respectively.
Turning to `O=C(N/N=C/c1ccccc1O)C(O)(c1ccccc1)c1ccccc1`, the inhibition was 34.7% in assay [1], 56.7% in assay [2], 70.5% in assay [3] and 74.1% in assay [4].
On to `O=C(NNC(=O)c1ccccc1O)c1ccccc1O.O=C(NNCC(O)COc1ccccc1)c1ccccc1O` (stereo not given), for which the half-maximal inhibitory concentration (IC50) in [13] is 1.5 µM; in assay [14], 2 µM; in assay [15] it was 1.04 µM; in assay [16], 0.801 µM.
Turning to `O=C(NN(CCO)CCO)c1ccccc1`, the inhibition was 25% in [1], 43.9% in assay [2], 52.4% in assay [3] and 69.9% in assay [4].
Taken in the same sequence, the figures for `O=C(O)CNC(=O)c1ccccc1O` were 28.9%, 33.3%, 25% and 33.3%.
Regarding `COc1cc2oc(-c3ccc(O)cc3)cc(=O)c2c(O)c1C1OC(CO)C(O)C(O)C1O` (stereo not given), the IC50 was 291 µM in assay [5]; 143 µM in assay [6]; 224 µM in [7]; 291 µM in [8]; 143 µM in assay [9]; 134 µM in [10]. Besides, the IC50 in assay [11] came out at 134 µM; in assay [12], 224 µM. The inhibition in assay [1] was 62.7%; in assay [2], 43.4%; in assay [3], 92.2%; in assay [4] it was 66.8%.
For the compound `O=C1Oc2ccccc2C(O)C1C(c1ccccc1)C1C(=O)Oc2ccccc2C1O` (stereo not given), the IC50 in assay [13] turned out to be 38.8 µM; in [14], 43.4 µM.
With `O=C(NCCO)c1cc(Cl)ccc1O`, the inhibition in [1] is 0.4%; in assay [2] it was 2.2%; in [3] it was 0%; in [4], 13.4%.
In the case of `O=C(NCO)c1ccccc1O`, the inhibition in assay [1] was 25.8%; in assay [2] it was 10.2%; in [3], 61.5%; in assay [4], 55.2%.
In the same order, the values of `CCCCCCCCCCCCCCCCCCCN1CN(CO)CN(CO)C1=O` are 20.8%, 43.2%, 54.4% and 69.7%.
In the same order, the values of `O=C(OCCO)c1ccccc1O` are 10.9%, 2.6%, 17.1% and 18.9%.
On to `O=C(N/N=C/c1ccccc1O)C(O)c1ccccc1` (stereo not given), for which the inhibition in [1] came to 37%; in [2], 45.8%; in assay [3], 77.9%; in [4] it was 70.2%.
With `O=C(CCCCC(=O)c1ccc(O)cc1O)OCCO`, the IC50 in assay [5] is 367 µM; in [6], 233 µM; in [7] it was 294 µM; in assay [8] it was 368 µM; in assay [9], 234 µM; in assay [10] it was 184 µM. Also, the IC50 in assay [11] amounted to 185 µM; in assay [12], 294 µM.
